Assay outcomes as filed in PubChem BioAssay.
MC4R antag cAMP: human MC4R antagonism in cAMP assay. AID 540295. inhibition, % at 6.5 µM. actives 0.48% (n = 360,000). MC4R-expressing cells, MTII-stimulated cAMP, LANCE TR-FRET;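 active = inhibition above its plate's cutoff, the mean of tested wells on that plate plus 3 SD, cut at about 29% in these data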
Target sequence (P32245 whole entry, looked up): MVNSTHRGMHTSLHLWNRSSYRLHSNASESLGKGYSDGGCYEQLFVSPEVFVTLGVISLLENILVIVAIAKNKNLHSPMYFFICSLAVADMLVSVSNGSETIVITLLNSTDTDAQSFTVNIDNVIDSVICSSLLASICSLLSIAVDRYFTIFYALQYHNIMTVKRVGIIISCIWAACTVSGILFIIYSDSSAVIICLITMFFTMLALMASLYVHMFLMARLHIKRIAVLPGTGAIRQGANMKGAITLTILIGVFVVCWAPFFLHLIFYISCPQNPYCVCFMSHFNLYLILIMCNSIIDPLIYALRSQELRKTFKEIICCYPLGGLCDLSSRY
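System: U2OS-MC4R stable cell line; Technique: Eu-cAMP/anti-cAMP TR-FRET, emission 671 nm; Repeats: single well per compound; Also added: Melanotan II; Dosing: one concentration, 6.5 µM nominal; Schedule: 30-min compound, 1-h challenge, 1-h detection, room temperature.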
MC4R barr agon: human MC4R agonism via beta-arrestin. U2OS MC4R beta-arrestin complementation, luminescence; percent of melanotan II response, DMSO zero. activation, % at 8.9 µM. actives 0.98% (n = 360,000). AID 540308;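 active = activation above a per-plate cutoff, the mean activation of sample wells on that plate plus 3 SD, cut at about 8% in these data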
m5-HT2A agonist: agonists of mouse serotonin 5-HT2A receptor (HTR2A); CHO-K1 mHTR2A beta-arrestin complementation, luminescence; percent of 30 µM serotonin response; activation, % at 7.6 µM; P35363; actives 0.66% (n = 360,000);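 active = activation above a run cutoff, the mean activation of all tested compounds plus 3 SD, cut at about 14% in these data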
EBI2 block: blocks human EBI2 receptor beta-arrestin signaling; P32249; EBI2 beta-arrestin recruitment, luminescence, 7a,25-OHC stimulated; inhibition, % at 5 µM; actives 0.81% (n = 360,000); AID 651636; in the data active = inhibition above about 38%;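 note: enzyme fragment complementation signal reports receptor beta-arrestin coupling in cells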
Target sequence (P32249 whole entry, looked up, the tested form may be a part): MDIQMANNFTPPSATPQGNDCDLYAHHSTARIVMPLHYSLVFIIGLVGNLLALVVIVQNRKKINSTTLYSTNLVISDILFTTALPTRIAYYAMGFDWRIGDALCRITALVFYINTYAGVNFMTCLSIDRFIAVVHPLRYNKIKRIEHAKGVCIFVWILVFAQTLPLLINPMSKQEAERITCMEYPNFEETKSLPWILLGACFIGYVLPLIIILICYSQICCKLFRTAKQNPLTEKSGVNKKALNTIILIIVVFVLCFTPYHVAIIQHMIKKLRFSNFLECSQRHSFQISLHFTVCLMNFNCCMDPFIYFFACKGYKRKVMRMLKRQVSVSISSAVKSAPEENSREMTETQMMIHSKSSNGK
EBI2 conf: confirmation of human EBI2 receptor antagonists; EBI2 beta-arrestin luminescence, 7a,25-OHC antagonism; inhibition, % at 5 µM; shares compounds with EBI2 block; actives 29% (n = 2,400);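 active = inhibition of at least 50%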
EBI2 ag: counter-screen for EBI2 antagonists: EBI2 agonist activity; EBI2-expressing cells, agonist mode, luminescence, 60 min; 0% vehicle, 100% 7α,25-dihydroxycholesterol control; activation, % at 5 µM; 2,400 tested, under 10 active; shares compounds with EBI2 block;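 active = activation of at least 50%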
bGal counter: counter-screen for EBI2 antagonists: E. coli beta-galactosidase inhibition; purified beta-galactosidase, luminescent Galacton Star, 15 min; inhibition, % at 5 µM; actives 1% (n = 2,400); shares compounds with EBI2 block; AID 652176;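 active = replicate-average signal at least 3 plate SD below neutral wells, shown as high inhibition, flagging enzyme-inhibiting false positives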;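 note: higher means stronger loss of beta-gal luminescence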
Numbers stand for hits. Sampled rows, rich in hits. Any-hit rate of the full collection: about 2.8%.

How did NS(=O)(=O)c1ccc(N/N=C/c2ccc(O)cc2O)c([N+](=O)[O-])c1 do in these assays?
MC4R antag cAMP: inactive; MC4R barr agon: inactive; m5-HT2A agonist: inactive; EBI2 block: 43; EBI2 conf: inactive; EBI2 ag: inactive; bGal counter: inactive

Results for Cc1ccc(CNC(=O)C2CCN(C(=O)Nc3ccc(C)cc3)CC2)cc1 ?
MC4R antag cAMP: inactive; MC4R barr agon: inactive; m5-HT2A agonist: inactive; EBI2 block: 62; EBI2 conf: inactive; EBI2 ag: inactive; bGal counter: inactive

What do the screens show for `ON=C1CCN(c2ncc(C(F)(F)F)cc2Cl)CC1`?
MC4R antag cAMP: inactive; MC4R barr agon: inactive; m5-HT2A agonist: inactive; EBI2 block: inactive

How did CN1CCN(S(=O)(=O)c2cccc(C(=O)N(C)CC(=O)Nc3ccc(Cl)c(Cl)c3)c2)CC1 do in these assays?
MC4R antag cAMP: inactive; MC4R barr agon: inactive; m5-HT2A agonist: inactive; EBI2 block: inactive

Results for CC(C)N(C)c1ncnc2c1ncn2[C@H]1CN(Cc2ccc(Cl)cc2)C[C@@H](CO)O1 ?
MC4R antag cAMP: inactive; MC4R barr agon: inactive; m5-HT2A agonist: inactive; EBI2 block: 83; EBI2 conf: 77; EBI2 ag: inactive; bGal counter: inactive

Results for Cc1c(NC(=O)c2cc(S(=O)(=O)N3CCCCC3)ccc2Cl)c(=O)n(-c2ccccc2)n1C ?
MC4R antag cAMP: inactive; MC4R barr agon: inactive; m5-HT2A agonist: inactive; EBI2 block: inactive

Results for CC(C)(C)c1ccc(NC(=O)c2cc(C3CCCN(S(=O)(=O)c4cccc5cccnc45)C3)on2)cc1 (configuration not stated) ?
MC4R antag cAMP: inactive; MC4R barr agon: inactive; m5-HT2A agonist: inactive; EBI2 block: inactive

Results for COc1ccc([C@H]2CC(=O)C=C(c3ccc4c(c3)sc3ccccc34)C2)cc1 ?
MC4R antag cAMP: inactive; MC4R barr agon: inactive; m5-HT2A agonist: inactive; EBI2 block: 55; EBI2 conf: inactive; EBI2 ag: inactive; bGal counter: inactive

Results for Cc1nc2c(OCc3ccc(C#N)cc3)cccn2c1N(C)Cc1cccs1 ?
MC4R antag cAMP: inactive; MC4R barr agon: inactive; m5-HT2A agonist: inactive; EBI2 block: inactive

How did O=C(c1cc2cc(Cl)ccc2[nH]1)N1CCN(C(=O)c2ccco2)CC1 do in these assays?
MC4R antag cAMP: inactive; MC4R barr agon: inactive; m5-HT2A agonist: inactive; EBI2 block: 72.7; EBI2 conf: inactive; EBI2 ag: inactive; bGal counter: inactive

How did CC(C)OCC(O)CN1CCC(Cc2ccccc2)CC1 (configuration not stated) do in these assays?
MC4R antag cAMP: inactive; MC4R barr agon: inactive; m5-HT2A agonist: inactive; EBI2 block: inactive

How did COc1ccc([C@H]2CC(=O)C=C(c3ccc4cc[nH]c4c3)C2)cc1 do in these assays?
MC4R antag cAMP: inactive; MC4R barr agon: inactive; m5-HT2A agonist: inactive; EBI2 block: 49; EBI2 conf: inactive; EBI2 ag: inactive; bGal counter: inactive

Results for O=C1CCN(Cc2ccccc2)C=C1c1ccc(Cl)cc1 ?
MC4R antag cAMP: inactive; MC4R barr agon: inactive; m5-HT2A agonist: inactive; EBI2 block: 65.8; EBI2 conf: 58.1; EBI2 ag: inactive; bGal counter: inactive

What do the screens show for `O=C(CCc1nc2ccccc2c(=O)[nH]1)Nc1nnc(SCc2ccccc2)s1`?
MC4R antag cAMP: inactive; MC4R barr agon: inactive; m5-HT2A agonist: inactive; EBI2 block: inactive

How did COc1cc(/C=N/NC(=O)c2ccccn2)ccc1OC(=O)c1ccc(Br)cc1 do in these assays?
MC4R antag cAMP: inactive; MC4R barr agon: inactive; m5-HT2A agonist: inactive; EBI2 block: inactive

How did O=C(CCc1ccccc1)N1CCN(CCO)CC1 do in these assays?
MC4R antag cAMP: inactive; MC4R barr agon: inactive; m5-HT2A agonist: inactive; EBI2 block: inactive

How did CC1CCN(c2nnc(-c3cccs3)c3ccccc23)CC1 do in these assays?
MC4R antag cAMP: inactive; MC4R barr agon: inactive; m5-HT2A agonist: inactive; EBI2 block: inactive

Results for CN1C(=O)C(O)(CC(=O)c2ccccn2)c2cc(Br)ccc21 (configuration not stated) ?
MC4R antag cAMP: inactive; MC4R barr agon: inactive; m5-HT2A agonist: inactive; EBI2 block: 36; EBI2 conf: inactive; EBI2 ag: inactive; bGal counter: inactive

What do the screens show for `CCC(C)(C)C1CCc2[nH]nc(C(=O)NC3CCCCC3)c2C1` (configuration not stated)?
MC4R antag cAMP: inactive; MC4R barr agon: inactive; m5-HT2A agonist: inactive; EBI2 block: 43; EBI2 conf: inactive; EBI2 ag: inactive; bGal counter: inactive

How did CCC(=O)Nc1ccc2c(c1)OC[C@@H](C)NC[C@@H](C)[C@@H](OC)CN(C)C2=O do in these assays?
m5-HT2A agonist: inactive; EBI2 block: inactive

Results for COc1ccc(-n2nc3c(N4CCC(C(=O)NCCc5ccco5)CC4)nnc(C)c3c2C)cc1 ?
MC4R antag cAMP: inactive; MC4R barr agon: inactive; m5-HT2A agonist: inactive; EBI2 block: inactive

How did CC(C)C[C@@H]1CN(CCCC[C@H]2CNC(=O)C(=O)N2CCC2CCCCC2)C(=O)C(=O)N1CC1CCCCC1 do in these assays?
m5-HT2A agonist: inactive; EBI2 block: inactive

How did O=C1C=C(Nc2ccccc2)CC(c2ccccc2)C1 (configuration not stated) do in these assays?
MC4R antag cAMP: inactive; MC4R barr agon: inactive; m5-HT2A agonist: inactive; EBI2 block: inactive

Results for CN1C(=O)[C@@](O)(CC(=O)c2ccccc2)c2cc(Br)ccc21 ?
m5-HT2A agonist: inactive; EBI2 block: inactive

Results for CC(C)(C)NC(=O)CSc1nc2ccc(Nc3nc(N4CCOCC4)nc(N4CCOCC4)n3)cc2s1 ?
MC4R antag cAMP: inactive; MC4R barr agon: inactive; m5-HT2A agonist: inactive; EBI2 block: inactive

Results for O=C(c1ccc(F)cc1)N1CCN(c2ccc([N+](=O)[O-])cc2-n2cccc2)CC1 ?
MC4R antag cAMP: inactive; MC4R barr agon: inactive; m5-HT2A agonist: inactive; EBI2 block: 55.1; EBI2 conf: inactive; EBI2 ag: inactive; bGal counter: inactive

Results for COc1ccc(-c2cc3c(c4c2ccn4C)C2CCC3C2)cc1OC (configuration not stated) ?
m5-HT2A agonist: inactive; EBI2 block: inactive

How did COc1ccc(N2CCN(c3ccc(NC(=O)c4ccc5c(c4)OCO5)cc3C#N)CC2)cc1 do in these assays?
MC4R antag cAMP: inactive; MC4R barr agon: inactive; m5-HT2A agonist: inactive; EBI2 block: inactive

Results for Cc1cc(SCc2cccc(Cl)c2)nc(=O)[nH]1 ?
MC4R antag cAMP: inactive; MC4R barr agon: inactive; m5-HT2A agonist: inactive; EBI2 block: inactive

What do the screens show for `O=C(/C=C/c1ccc(Br)cc1)NCc1cccs1`?
MC4R antag cAMP: inactive; MC4R barr agon: inactive; m5-HT2A agonist: inactive; EBI2 block: 64.8; EBI2 conf: inactive; EBI2 ag: inactive; bGal counter: inactive
